Test results published in ChEMBL document CHEMBL4024793, “Development of Stem-Cell-Mobilizing Agents Targeting CXCR4 Receptor for Peripheral Blood Stem Cell Transplantation and Beyond” (J Med Chem, 2018).
Activity calls are given as the source filed them. The rule behind the calls is not given here.

Legend:
[1] = target: T1, C-X-C chemokine receptor type 4 (Homo sapiens, UniProt P61073); test: Displacement of [125I]CXCL12 from human CXCR4 expressed in HEK293 cell membranes after 1.5 hrs by Topcount method
[2] = target: C-C chemokine receptor type 7 (Homo sapiens) (UniProt P32248); test: Antagonist activity at human CCR7 expressed in CHOK1 cells assessed as inhibition of CCL19-induced cAMP accumulation at 10 uM preincubated for 30 mins followed agonist addition measured after 30 to 60 mins; type: functional, cell-based
Summary of the method: (§1)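 GPCR cAMP assay with a single test concentration of 10 μM; result expressed as percentage inhibition for each chemokine receptor.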

[3] = target: Chemokine XC receptor 1 (Homo sapiens) (UniProt P46094); test: Antagonist activity at human XCR1 expressed in CHOK1 cells assessed as inhibition of lymphotactin-induced cAMP accumulation at 10 uM preincubated for 30 mins followed agonist addition measured after 30 to 60 mins; type: functional, cell-based; summary of the method: as §1
[4] = target: C-X-C chemokine receptor type 1 (Homo sapiens) (UniProt P25024); test: Antagonist activity at human CXCR1 expressed in CHOK1 cells assessed as inhibition of interleukin-8-induced cAMP accumulation at 10 uM preincubated for 30 mins followed agonist addition measured after 30 to 60 mins; type: functional, cell-based; summary of the method: as §1
[5] = target: T1, C-X-C chemokine receptor type 4; test: Antagonist activity at human CXCR4 expressed in CHOK1 cells assessed as inhibition of SDF1a-induced cAMP accumulation at 10 uM preincubated for 30 mins followed agonist addition measured after 30 to 60 mins; type: functional, cell-based; summary of the method: as §1
[6] = target: C-X-C chemokine receptor type 5 (Homo sapiens) (UniProt P32302); test: Antagonist activity at human CXCR5 expressed in CHOK1 cells assessed as inhibition of CXCL13-induced cAMP accumulation at 10 uM preincubated for 30 mins followed agonist addition measured after 30 to 60 mins; type: functional, cell-based; summary of the method: as §1
[7] = target: C-X-C chemokine receptor type 6 (Homo sapiens) (UniProt O00574); test: Antagonist activity at human CXCR6 at 10 uM preincubated for 30 mins followed agonist addition measured after 30 to 60 mins by cAMP assay; type: functional; summary of the method: as §1
Mus musculus [8] = test: Induction hematopoietic stem cell mobilization in C57BL/6 mouse assessed as increase in CXCR4+ cells in blood at 35 mg/kg, sc measured after 2 hrs by APC-conjugated anti-CXCR4-staining based flow cytometry relative to vehicle control; type: functional
Summary of the method: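 Male C57BL/6 mice, 8–10 weeks old, received SC doses escalating through 1, 6, 20, 35 and 50 mg/kg. Blood was drawn 2 h after dosing and labelled with APC-conjugated anti-CXCR4 (clone 2B11). CXCR4⁺ cells were counted by flow cytometry, at least 60,000 events per point. Mean ± SEM, n = 3 per group, t test against vehicle.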

Mus musculus [9] = test: Induction of hematopoietic stem cell mobilization in C57BL/6 mouse assessed as increase in CFU-GM colonies from PBMC at 35 mg/kg, sc administered on day 5 post 100 ug/kg/day G-CSF addition for 4 days measured after 2 hrs post compound dose by colony forming assay relative to AMD3100; type: functional
Summary of the method: (§2)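 Male C57BL/6 mice given G-CSF 100 µg/kg SC daily for 4 days. On day 5, G-CSF was co-injected SC with compound. Heparinized blood taken 2 h later; PBMCs isolated and cultured in methylcellulose medium for 10–14 days. CFU-GM colonies (aggregates of ≥50 cells) counted under an inverted microscope. Mean ± SEM, 8–12 mice per group, t test.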

Cytochrome P450 1A2 = Cytochrome P450 1A2 (Homo sapiens, UniProt P05177); test: Inhibition of human liver microsomal CYP1A2; type: ADME
Cytochrome P450 2C9 = Cytochrome P450 2C9 (Homo sapiens, UniProt P11712); test: Inhibition of human liver microsomal CYP2C9; type: ADME
Cytochrome P450 2D6 = Cytochrome P450 2D6 (Homo sapiens, UniProt P10635); test: Inhibition of human liver microsomal CYP2D6; type: ADME
Mus musculus [10] = test: In vivo induction of WBC mobilization in C57BL/6 mouse at 35 mg/kg, sc measured after 2 hrs; type: functional, organism-based
Summary of the method: (§3)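 C57BL/6 mice given a single SC injection at 6 or 35 mg/kg. Blood collected 2 h after dosing and analysed for total white blood cells, neutrophils, lymphocytes and monocytes.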

Mus musculus [11] = test: In vivo antagonist activity at CXCR4 in C57BL/6 mouse assessed as induction of neutrophils molization at 35 mg/kg, sc measured after 2 hrs relative to AMD3100; type: functional; design: scale not given: the % may be the effect or the level left; summary of the method: as §3
Mus musculus [12] = test: In vivo antagonist activity at CXCR4 in C57BL/6 mouse assessed as induction of monocytes molization at 35 mg/kg, sc measured after 2 hrs relative to AMD3100; type: functional; design: scale not given: the % may be the effect or the level left; summary of the method: as §3
Mus musculus [13] = test: In vivo antagonist activity at CXCR4 in C57BL/6 mouse assessed as induction of neutrophils molization at 35 mg/kg, sc measured after 2 hrs relative to untreated control; type: functional
Mus musculus [14] = test: In vivo antagonist activity at CXCR4 in C57BL/6 mouse assessed as induction of lymphocytes molization at 35 mg/kg, sc measured after 2 hrs relative to untreated control; type: functional
Mus musculus [15] = test: In vivo antagonist activity at CXCR4 in C57BL/6 mouse assessed as induction of monocytes molization at 35 mg/kg, sc measured after 2 hrs relative to untreated control; type: functional
Rattus norvegicus [16] = test: Hepatotoxicity in Sprague-Dawley rat assessed as effect on liver size at 50 mg/kg/day, sc administered for 14 days relative to control; type: toxicity, organism-based; details: in vivo, 336 h
Summary of the method: (§4)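 Non-GLP 14-day repeated-dose study in SD rats given 50 mg/kg/day SC. Major organs (liver, kidney, lung, heart) compared with vehicle for size, weight and colour. Blood analysed for hematological and biochemical parameters.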

Rattus norvegicus [17] = test: Renal toxicity in Sprague-Dawley rat assessed as effect on kidney size at 50 mg/kg/day, sc administered for 14 days relative to control; type: organism-based; details: in vivo, 336 h; summary of the method: as §4
Rattus norvegicus [18] = test: Toxicity in Sprague-Dawley rat assessed as effect on lung size at 50 mg/kg/day, sc administered for 14 days relative to control; type: organism-based; details: in vivo, 336 h; summary of the method: as §4
Rattus norvegicus [19] = test: Cardiotoxicity in Sprague-Dawley rat assessed as effect on heart size at 50 mg/kg/day, sc administered for 14 days relative to control; type: toxicity, organism-based; details: in vivo, 336 h; summary of the method: as §4
Rattus norvegicus [20] = test: Hepatotoxicity in Sprague-Dawley rat assessed as effect on liver weight at 50 mg/kg/day, sc administered for 14 days relative to control; type: toxicity, organism-based; details: in vivo, 336 h; summary of the method: as §4
Rattus norvegicus [21] = test: Cardiotoxicity in Sprague-Dawley rat assessed as effect on heart color at 50 mg/kg/day, sc administered for 14 days relative to control; type: toxicity, organism-based; details: in vivo, 336 h; summary of the method: as §4
Mus musculus [22] = test: Induction of hematopoietic stem cell mobilization in C57BL/6 mouse assessed as increase in CFU-GM colonies from PBMC at 6 mg/kg, sc administered on day 5 post 100 ug/kg/day G-CSF addition for 4 days measured after 2 hrs post compound dose by colony forming assay relative to G-CSF alone; type: functional; summary of the method: as §2
Rattus norvegicus [23] = test: Toxicity in Sprague-Dawley rat assessed as effect on hematology parameters at 50 mg/kg/day, sc administered for 14 days relative to control; type: organism-based; details: in vivo, 336 h; summary of the method: as §4
Rattus norvegicus [24] = test: Toxicity in Sprague-Dawley rat assessed as effect on biochemistry parameters at 50 mg/kg/day, sc administered for 14 days relative to control; type: organism-based; details: in vivo, 336 h; summary of the method: as §4

T1 sequence (P61073 whole entry): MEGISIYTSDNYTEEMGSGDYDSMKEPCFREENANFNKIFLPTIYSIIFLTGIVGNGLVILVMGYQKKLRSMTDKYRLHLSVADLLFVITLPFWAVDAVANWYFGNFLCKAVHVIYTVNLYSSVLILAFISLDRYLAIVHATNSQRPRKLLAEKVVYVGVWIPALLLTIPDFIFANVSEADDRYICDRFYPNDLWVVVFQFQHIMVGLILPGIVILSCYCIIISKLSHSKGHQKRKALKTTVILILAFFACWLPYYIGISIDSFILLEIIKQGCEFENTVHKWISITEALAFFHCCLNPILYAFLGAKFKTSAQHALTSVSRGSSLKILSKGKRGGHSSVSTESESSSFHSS
Chain of C-X-C chemokine receptor type 5 (Homo sapiens) (P32302 whole entry): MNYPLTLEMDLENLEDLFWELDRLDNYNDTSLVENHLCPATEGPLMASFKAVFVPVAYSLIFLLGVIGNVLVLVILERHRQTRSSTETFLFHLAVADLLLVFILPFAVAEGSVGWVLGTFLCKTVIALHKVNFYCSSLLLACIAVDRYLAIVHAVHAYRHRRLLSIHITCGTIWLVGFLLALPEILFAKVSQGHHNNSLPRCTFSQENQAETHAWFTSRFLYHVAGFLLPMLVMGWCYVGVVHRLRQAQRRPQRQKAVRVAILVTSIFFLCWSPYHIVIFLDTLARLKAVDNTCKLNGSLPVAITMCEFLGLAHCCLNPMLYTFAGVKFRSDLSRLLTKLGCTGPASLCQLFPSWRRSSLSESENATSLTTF
Chain of C-X-C chemokine receptor type 6 (Homo sapiens) (O00574 whole entry, looked up): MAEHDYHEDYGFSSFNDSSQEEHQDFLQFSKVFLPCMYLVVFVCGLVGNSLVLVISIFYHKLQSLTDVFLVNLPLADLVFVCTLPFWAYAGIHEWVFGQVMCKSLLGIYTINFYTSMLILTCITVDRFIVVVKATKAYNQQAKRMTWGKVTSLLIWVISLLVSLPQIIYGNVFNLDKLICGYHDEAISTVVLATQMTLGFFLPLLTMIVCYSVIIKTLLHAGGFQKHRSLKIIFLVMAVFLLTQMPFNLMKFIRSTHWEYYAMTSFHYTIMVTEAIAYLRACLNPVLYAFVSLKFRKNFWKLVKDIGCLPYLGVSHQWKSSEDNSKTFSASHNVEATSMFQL
Chain of C-X-C chemokine receptor type 1 (Homo sapiens) (P25024 whole entry): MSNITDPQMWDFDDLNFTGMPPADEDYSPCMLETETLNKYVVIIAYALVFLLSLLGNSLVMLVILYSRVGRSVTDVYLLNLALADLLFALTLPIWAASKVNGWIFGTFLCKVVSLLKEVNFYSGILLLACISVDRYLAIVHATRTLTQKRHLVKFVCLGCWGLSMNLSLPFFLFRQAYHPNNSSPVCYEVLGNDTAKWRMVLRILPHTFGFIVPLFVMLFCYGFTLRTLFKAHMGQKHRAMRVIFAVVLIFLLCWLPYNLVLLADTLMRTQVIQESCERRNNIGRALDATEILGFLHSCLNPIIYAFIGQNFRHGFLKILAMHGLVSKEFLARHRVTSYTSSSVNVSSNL
Chain of Cytochrome P450 2D6 (P10635 whole entry): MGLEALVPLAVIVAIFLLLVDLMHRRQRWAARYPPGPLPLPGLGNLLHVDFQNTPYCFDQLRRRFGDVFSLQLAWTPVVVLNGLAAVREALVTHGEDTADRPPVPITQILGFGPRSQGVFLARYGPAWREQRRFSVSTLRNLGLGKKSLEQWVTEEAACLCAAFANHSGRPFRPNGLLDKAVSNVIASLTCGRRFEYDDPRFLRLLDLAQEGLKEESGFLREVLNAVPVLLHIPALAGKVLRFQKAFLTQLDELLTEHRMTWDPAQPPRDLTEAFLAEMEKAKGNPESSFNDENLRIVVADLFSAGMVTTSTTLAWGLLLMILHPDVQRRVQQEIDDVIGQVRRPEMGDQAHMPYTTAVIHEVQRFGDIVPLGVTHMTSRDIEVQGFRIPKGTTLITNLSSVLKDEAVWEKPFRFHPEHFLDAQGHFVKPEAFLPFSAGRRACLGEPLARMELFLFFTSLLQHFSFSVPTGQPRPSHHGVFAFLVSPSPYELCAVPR
Chain of Cytochrome P450 2C9 (P11712 whole entry): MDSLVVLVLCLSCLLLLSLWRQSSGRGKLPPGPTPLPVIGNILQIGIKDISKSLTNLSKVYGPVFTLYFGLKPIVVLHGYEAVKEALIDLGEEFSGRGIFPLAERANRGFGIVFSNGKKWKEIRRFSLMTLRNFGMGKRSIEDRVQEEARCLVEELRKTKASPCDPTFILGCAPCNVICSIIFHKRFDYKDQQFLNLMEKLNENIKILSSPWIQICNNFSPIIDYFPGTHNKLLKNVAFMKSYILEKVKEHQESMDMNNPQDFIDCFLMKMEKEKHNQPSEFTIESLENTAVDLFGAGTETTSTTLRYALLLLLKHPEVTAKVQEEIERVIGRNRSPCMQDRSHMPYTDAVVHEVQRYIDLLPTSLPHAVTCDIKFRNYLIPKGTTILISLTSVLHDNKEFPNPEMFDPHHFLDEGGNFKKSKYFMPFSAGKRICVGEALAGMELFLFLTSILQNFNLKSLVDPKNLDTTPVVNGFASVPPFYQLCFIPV
Chain of Chemokine XC receptor 1 (Homo sapiens) (P46094 whole entry): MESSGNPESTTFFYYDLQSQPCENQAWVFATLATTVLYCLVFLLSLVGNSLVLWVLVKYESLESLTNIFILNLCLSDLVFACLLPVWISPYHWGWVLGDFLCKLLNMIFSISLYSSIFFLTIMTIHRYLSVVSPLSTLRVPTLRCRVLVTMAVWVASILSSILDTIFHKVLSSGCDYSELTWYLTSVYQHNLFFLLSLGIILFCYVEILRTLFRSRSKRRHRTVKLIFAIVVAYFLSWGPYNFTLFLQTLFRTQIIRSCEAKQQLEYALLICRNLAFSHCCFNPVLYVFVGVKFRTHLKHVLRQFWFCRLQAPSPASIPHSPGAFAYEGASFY
Chain of C-C chemokine receptor type 7 (Homo sapiens) (P32248 whole entry): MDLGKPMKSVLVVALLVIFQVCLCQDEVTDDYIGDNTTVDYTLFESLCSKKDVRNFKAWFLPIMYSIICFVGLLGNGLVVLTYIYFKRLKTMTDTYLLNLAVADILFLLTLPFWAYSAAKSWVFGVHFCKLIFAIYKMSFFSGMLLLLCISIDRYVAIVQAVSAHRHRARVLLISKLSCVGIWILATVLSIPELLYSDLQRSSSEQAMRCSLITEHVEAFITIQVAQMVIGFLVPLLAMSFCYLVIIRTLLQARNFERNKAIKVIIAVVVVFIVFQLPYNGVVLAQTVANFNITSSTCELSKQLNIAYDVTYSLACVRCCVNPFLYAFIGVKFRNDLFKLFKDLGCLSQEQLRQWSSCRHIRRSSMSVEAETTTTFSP
Chain of Cytochrome P450 1A2 (P05177 whole entry): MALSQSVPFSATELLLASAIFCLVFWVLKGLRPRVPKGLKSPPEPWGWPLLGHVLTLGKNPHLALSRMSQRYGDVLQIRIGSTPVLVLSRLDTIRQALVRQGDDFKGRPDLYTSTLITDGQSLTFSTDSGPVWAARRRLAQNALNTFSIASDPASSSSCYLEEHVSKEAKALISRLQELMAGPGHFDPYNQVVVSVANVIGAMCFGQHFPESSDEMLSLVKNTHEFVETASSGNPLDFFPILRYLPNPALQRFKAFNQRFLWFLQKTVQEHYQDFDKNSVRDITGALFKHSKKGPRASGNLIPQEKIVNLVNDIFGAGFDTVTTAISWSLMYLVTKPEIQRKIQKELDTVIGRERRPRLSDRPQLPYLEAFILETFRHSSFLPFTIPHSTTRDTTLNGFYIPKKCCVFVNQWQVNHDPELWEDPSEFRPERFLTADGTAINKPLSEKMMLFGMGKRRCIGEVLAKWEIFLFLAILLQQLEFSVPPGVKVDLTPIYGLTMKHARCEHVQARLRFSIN

## Cc1cc(NC2CCN(C(=O)CCNCC(=O)O)CC2)nc(NCc2cn(CCCNCCCNC3CCCCC3)nn2)n1
[1]
  IC50: 0.0342 µM
[2]
  Efficacy: -4.2%
[3]
  Efficacy: -2.8%
[4]
  Efficacy: 0.3%
[5]
  Efficacy: 73.4%
[6]
  Efficacy: -11%
[7]
  Efficacy: -3.9%
Mus musculus [8]
  fold change (FC): 3
Mus musculus [9]
  fold change (FC): 1.6
Cytochrome P450 1A2
  IC50: > 100 µM
Cytochrome P450 2C9
  IC50: > 100 µM
Cytochrome P450 2D6
  IC50: > 100 µM
Mus musculus [10]
  Activity: Active
Mus musculus [11]
  Activity: 30 - 50%
Mus musculus [12]
  Activity: 30 - 50%
Mus musculus [13]
  fold change (FC): 2 - 4
Mus musculus [14]
  fold change (FC): 2 - 4
Mus musculus [15]
  fold change (FC): 2 - 4
Rattus norvegicus [16]
  Activity: Non-Toxic
Rattus norvegicus [17]
  Activity: Non-Toxic
Rattus norvegicus [18]
  Activity: Non-Toxic
Rattus norvegicus [19]
  Activity: Non-Toxic
Rattus norvegicus [20]
  Activity: Non-Toxic
Rattus norvegicus [21]
  Activity: Non-Toxic
Mus musculus [22]
  fold change (FC): 5.3
Rattus norvegicus [23]
  Activity: Non-Toxic
Rattus norvegicus [24]
  Activity: Non-Toxic
